Experimental data as given in ChEMBL document CHEMBL2086235, “A novel thiazolidine compound induces caspase-9 dependent apoptosis in cancer cells” (Bioorg Med Chem, 2012).
Calls of active or inactive are those of the source. No cut-off for these calls is given here.

Legend:
Assay type in all cases: functional, cell-based
Huh-7 [1] = assay: Growth inhibition of human HuH7 cells incubated for 48 hrs by Giemsa staining
In short: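 Cells grown overnight, compound added from DMSO solution, then incubated 48 h more. Attached cells stained with Giemsa and photographed; qualitative read-out.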

HCT-116 [2] = assay: Induction of cell death in human HCT116 cells at 2.5 to 40 uM incubated for 72 hrs by SRB assay
In short: (§1)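 Cells seeded and grown 24 h at 37 °C, then treated 72 h in triplicate. Fixed with cold 10% TCA 1 h at 4 °C, stained with 0.4% SRB in 1% acetic acid 10 min, washed in 1% acetic acid. Dye solubilized in 10 mM Tris base; absorbance read at 515 nm. Normalized to DMSO control and Tz; three independent experiments.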

Huh-7 [3] = assay: Induction of cell death in human HuH7 cells at 2.5 to 40 uM incubated for 72 hrs by SRB assay; in short: as §1
MCF7 [4] = assay: Induction of cell death in human MCF7 cells at 2.5 to 40 uM incubated for 72 hrs by SRB assay; in short: as §1
CAMA-1 = assay: Cytotoxicity against human CAMA1 cells incubated for 72 hrs by SRB assay; conditions: CAMA-1, 72 h
In short: (§2)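 Cells grown in DMEM with 10% FCS, 2 mM L-glutamine, NEAA and antibiotics at 37 °C, 5% CO2, then seeded at 1000–5000 cells/well and grown 24 h. Compounds were added from DMSO for 72 h, following NCI guidelines. Cells were fixed in cold 10% TCA for 1 h at 4 °C and stained with 0.4% SRB in 1% acetic acid for 10 min. Bound dye was dissolved in 10 mM Tris and absorbance read at 515 nm.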

HepG2 = assay: Cytotoxicity against human HepG2 cells incubated for 72 hrs by SRB assay; conditions: HepG2, 72 h; in short: as §2
[5] = Cytotoxicity against human FOCUS cells incubated for 72 hrs by SRB assay; in short: as §2
[6] = Cytotoxicity against human MV cells incubated for 72 hrs by SRB assay; in short: as §2
HCT-116 [7] = assay: Cytotoxicity against human HCT116 cells incubated for 72 hrs by SRB assay; conditions: HCT-116, 72 h; in short: as §2
MFE-296 = assay: Cytotoxicity against human MFE296 cells incubated for 72 hrs by SRB assay; conditions: MFE-296, 72 h; in short: as §2
T47D = assay: Cytotoxicity against human T47D cells incubated for 72 hrs by SRB assay; in short: as §2
BT-20 = assay: Cytotoxicity against human BT20 cells incubated for 72 hrs by SRB assay; conditions: BT-20, 72 h; in short: as §2
MCF7 [8] = assay: Cytotoxicity against human MCF7 cells incubated for 72 hrs by SRB assay; conditions: MCF7, 72 h; in short: as §2
Huh-7 [9] = assay: Cytotoxicity against human HuH7 cells incubated for 72 hrs by SRB assay; conditions: Huh-7, 72 h; in short: as §2

| Compound | growth inhibition (GI) (Huh-7 [1]) | also measured |
| --- | --- | --- |
| CCCCCCCCCCC(=O)N(CCc1ccsc1)C[C@@H]1CSC(c2ccccc2)N1C(=O)c1ccccc1 (stereo not given in full) | inactive | – |
| CCOC(=O)Cn1cc(C(=O)N2C(c3ccccc3)SC[C@H]2C(=O)OCC)nn1 (stereo not given in full) | inactive | – |
| Cc1cn(CC(=O)N2C(c3ccccc3)SC[C@H]2C(=O)NC(C)C)c(=O)[nH]c1=O (stereo not given in full) | inactive | – |
| CCOC(=O)[C@@H]1CSC(c2ccccc2)N1C(=O)c1cn(CC(=O)OCc2ccccc2)nn1 (stereo not given in full) | inactive | – |
| O=C(O)CN(C[C@@H]1CSC(c2ccccc2)N1C(=O)c1ccccc1)C(=O)c1c(F)c(F)c(F)c(F)c1F (stereo not given in full) | inactive | – |
| O=C(c1c(F)c(F)c(F)c(F)c1F)N(CCc1ccsc1)C[C@@H]1CSC(c2ccccc2)N1C(=O)c1ccccc1 (stereo not given in full) | inactive | – |
| CCCCCCCCCCC(=O)N(CC(=O)OC)C[C@@H]1CSC(c2ccccc2)N1C(=O)c1ccccc1 (stereo not given in full) | inactive | – |
| CCCCCCCCCCC(=O)N(CC(=O)O)C[C@@H]1CSC(c2ccccc2)N1C(=O)c1ccccc1 (stereo not given in full) | inactive | – |
| CCOC(=O)[C@@H]1CSC(c2ccccc2)N1C(=O)c1cn(CCc2ccsc2)nn1 (stereo not given in full) | inactive | Activity (HCT-116 [2]): inactive; Activity (Huh-7 [3]): inactive; Activity (MCF7 [4]): inactive |
| CC(C)(C)C(=O)N(CCc1ccsc1)C[C@@H]1CSC(c2ccccc2)N1C(=O)c1ccccc1 (stereo not given in full) | inactive | Activity (HCT-116 [2]): inactive; Activity (Huh-7 [3]): inactive; Activity (MCF7 [4]): inactive |
| Cc1cn(CC(=O)N2C(c3ccccc3)SC[C@H]2C(=O)NCCc2ccccc2)c(=O)[nH]c1=O (stereo not given in full) | inactive | – |
| CCCCCCC(C)NC(=O)[C@@H]1CSC(c2ccccc2)N1C(=O)Cn1cc(C)c(=O)[nH]c1=O (stereo not given in full) | inactive | – |
| CCOC(=O)[C@@H]1CSC(c2ccccc2)N1C(=O)c1cn(CC2OCOC2(C)C)nn1 (stereo not given in full) | inactive | – |
| CCCCCCCCCCCCNC(=O)[C@@H]1CSC(c2ccccc2)N1C(=O)Cn1cc(C)c(=O)[nH]c1=O (stereo not given in full) | inactive | – |
| CCCCCCC(=O)N(CC(=O)O)C[C@@H]1CSC(c2ccccc2)N1C(=O)c1ccccc1 (stereo not given in full) | inactive | – |
| CCOC(=O)[C@@H]1CSC(c2ccccc2)N1C(=O)c1cn(CCc2ccc(F)cc2)nn1 (stereo not given in full) | inactive | – |
| O=c1[nH]cc(F)c(=O)[nH]1 [FLUOROURACIL] | – | IC50 (CAMA-1): 1280 nM; IC50 (HepG2): 5700 nM; IC50 [5]: 7690 nM; IC50 [6]: 9970 nM; IC50 (HCT-116 [7]): 18700 nM; IC50 (MFE-296): 30700 nM; IC50 (T47D): 8910 nM; IC50 (BT-20): 47300 nM |
| CCCCCCC(=O)N(CC(=O)OC)C[C@@H]1CSC(c2ccccc2)N1C(=O)c1ccccc1 (stereo not given in full) | inactive | – |
| CCOC(=O)[C@@H]1CSC(c2ccccc2)N1C(=O)c1cn(CCCCCCO)nn1 (stereo not given in full) | inactive | – |
| COC(=O)CN(C[C@@H]1CSC(c2ccccc2)N1C(=O)c1ccccc1)C(=O)c1c(F)c(F)c(F)c(F)c1F (stereo not given in full) | inactive | – |
| CC[C@@]1(O)C(=O)OCc2c1cc1n(c2=O)Cc2cc3ccccc3nc2-1 [CAMPTOTHECIN] | – | IC50 (CAMA-1): 70 nM; IC50 (HepG2): 10 nM; IC50 [5]: < 1000 nM; IC50 [6]: < 1000 nM; IC50 (HCT-116 [7]): < 1000 nM; IC50 (MFE-296): < 1000 nM; IC50 (MCF7 [8]): < 1000 nM; IC50 (Huh-7 [9]): 150 nM; IC50 (T47D): < 1000 nM; IC50 (BT-20): 70 nM |
| Cc1cn(CC(=O)N2C(c3ccccc3)SC[C@H]2C(=O)NC(C)(C)C)c(=O)[nH]c1=O (stereo not given in full) | inactive | Activity (HCT-116 [2]): inactive; Activity (Huh-7 [3]): inactive; Activity (MCF7 [4]): inactive |
| CCOC(=O)[C@@H]1CSC(c2ccccc2)N1C(=O)c1cn(CC(O)CO)nn1 (stereo not given in full) | inactive | – |
| CCOC(=O)[C@@H]1CSC(c2ccccc2)N1C(=O)c1cn(CCCNC(=O)C(F)(F)F)nn1 (stereo not given in full) | inactive | – |
| CCOC(=O)[C@@H]1CSC(c2ccccc2)N1C(=O)c1cn(CCc2ccccc2)nn1 (stereo not given in full) | inactive | – |
| COC(=O)CN(C[C@@H]1CSC(c2ccccc2)N1C(=O)c1ccccc1)C(=O)C(C)(C)C (stereo not given in full) | inactive | – |
| Cc1cn(CC(=O)N2C(c3ccccc3)SC[C@H]2C(=O)NCc2ccccc2)c(=O)[nH]c1=O (stereo not given in full) | inactive | – |
| CC(C)(C)C(=O)N(CC(=O)O)C[C@@H]1CSC(c2ccccc2)N1C(=O)c1ccccc1 (stereo not given in full) | inactive | – |
| CCOC(=O)[C@@H]1CSC(c2ccccc2)N1C(=O)c1cn(Cc2ccccc2)nn1 (stereo not given in full) | inactive | – |
| CCCCCCC(=O)N(CCc1ccsc1)C[C@@H]1CSC(c2ccccc2)N1C(=O)c1ccccc1 (stereo not given in full) | inactive | – |
